# Assay results reported in ChEMBL document CHEMBL1145027, “Design and synthesis of statine-based cell-permeable peptidomimetic inhibitors of human beta-secretase” (J Med Chem, 2003).
# Where a SMILES comes first, the peptide text is derived from it. [ ]: non-standard residue; d: D form. Sta = CC(C)C[C@H](N)[C@@H](O)CC(=O)O
# Target: Beta-secretase 1 (Homo sapiens, UniProt P56817)
# Assay: Inhibition of human beta-secretase (BACE) in MBP-C125 assay
# Method in brief: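 BACE activity measured with maltose-binding protein fused C-125 (MBP-C125) substrate; IC50 taken as the concentration giving 50% inhibition of enzyme activity, averaged from two or more runs.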
# Beta-secretase 1, sequence (P56817 whole entry): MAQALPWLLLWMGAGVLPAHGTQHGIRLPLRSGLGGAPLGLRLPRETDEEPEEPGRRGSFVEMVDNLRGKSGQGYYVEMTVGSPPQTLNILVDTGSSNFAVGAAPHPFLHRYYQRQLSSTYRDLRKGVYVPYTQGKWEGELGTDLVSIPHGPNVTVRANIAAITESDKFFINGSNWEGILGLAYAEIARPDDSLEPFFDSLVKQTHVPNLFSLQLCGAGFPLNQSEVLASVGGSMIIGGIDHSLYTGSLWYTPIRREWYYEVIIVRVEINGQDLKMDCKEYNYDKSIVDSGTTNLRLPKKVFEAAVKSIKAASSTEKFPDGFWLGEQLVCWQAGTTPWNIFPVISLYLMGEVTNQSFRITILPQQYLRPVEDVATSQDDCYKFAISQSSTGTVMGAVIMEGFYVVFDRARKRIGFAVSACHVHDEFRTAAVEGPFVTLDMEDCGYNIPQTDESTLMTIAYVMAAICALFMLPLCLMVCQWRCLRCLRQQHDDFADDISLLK
row,IC50 [µM],Compound
1,3,CC(C)C[C@H](NC(=O)C(O)c1cccc2ccccc12)[C@@H](O)CC(=O)N[C@H](C(=O)NC1C[C@@H](C(=O)O)C[C@@H](C(=O)O)C1)C(C)C (stereo partly specified)
2,48,CC(C)CC(NC(=O)c1ccc2ccccc2c1)[C@@H](O)CC(=O)N[C@@H](C(=O)N[C@H](C)C(=O)N[C@H](CCC(=O)O)C(=O)N[C@H](Cc1ccccc1)C(=O)O)C(C)C (stereo partly specified)
3,4,CC(C)CC(NC(=O)C(O)c1cccc2ccccc12)[C@@H](O)CC(=O)N[C@@H](C(=O)N[C@H](C)C(=O)N[C@H](CCC(=O)O)C(=O)N[C@H](Cc1ccccc1)C(=O)O)C(C)C (stereo partly specified)
4,4,CSCC[C@H](NC(=O)[C@@H](NC(=O)OC(C)(C)C)C(C)C)C(=O)NC(CC(C)C)[C@@H](O)CC(=O)N[C@@H](C(=O)NCc1ccc(C(=O)O)cc1)C(C)C (stereo partly specified)
5,6,CC(C)CC(NC(=O)C(O)c1cccc(Oc2ccccc2)c1)[C@@H](O)CC(=O)N[C@@H](C(=O)N[C@H](C)C(=O)N[C@H](CCC(=O)O)C(=O)N[C@H](Cc1ccccc1)C(=O)O)C(C)C (stereo partly specified)
6,56,CC(C)CC(NC(=O)Cc1ccc(-c2ccccc2)cc1)[C@@H](O)CC(=O)N[C@@H](C(=O)N[C@H](C)C(=O)N[C@H](CCC(=O)O)C(=O)N[C@H](Cc1ccccc1)C(=O)O)C(C)C (stereo partly specified)
7,> 200,CSCC[C@H](NC(=O)[C@@H](NC(=O)OC(C)(C)C)C(C)C)C(=O)NC(CC(C)C)[C@@H](O)CC(=O)N[C@@H](C(=O)NCc1ccccc1)C(C)C (stereo partly specified)
8,40,CC(C)C[C@H](NC(=O)C(O)c1ccccc1Br)[C@@H](O)CC(=O)N[C@H](C(=O)NCc1ccc(C(=O)O)cc1)C(C)C (stereo partly specified)
9,28,CC(C)Cc1ccc(C(=O)NC(CC(C)C)[C@@H](O)CC(=O)N[C@@H](C(=O)N[C@H](C)C(=O)N[C@H](CCC(=O)O)C(=O)N[C@H](Cc2ccccc2)C(=O)O)C(C)C)cc1 (stereo partly specified)
10,3,CC(C)CC(NC(=O)C(O)c1ccccc1Br)[C@@H](O)CC(=O)N[C@@H](C(=O)N[C@H](C)C(=O)N[C@H](CCC(=O)O)C(=O)N[C@H](Cc1ccccc1)C(=O)O)C(C)C (stereo partly specified)
11,14,CC(C)CC(NC(=O)C(O)c1ccccc1Oc1ccccc1)[C@@H](O)CC(=O)N[C@@H](C(=O)N[C@H](C)C(=O)N[C@H](CCC(=O)O)C(=O)N[C@H](Cc1ccccc1)C(=O)O)C(C)C (stereo partly specified)
12,17,CC(C)CC(NC(=O)[C@@H](O)c1ccccc1)[C@@H](O)CC(=O)N[C@@H](C(=O)N[C@H](C)C(=O)N[C@H](CCC(=O)O)C(=O)N[C@H](Cc1ccccc1)C(=O)O)C(C)C (stereo partly specified)
13,50,CC(C)C[C@H](NC(=O)C(O)c1cccc2ccccc12)[C@@H](O)CC(=O)N[C@H](C(=O)NCc1ccc(C(=O)O)cc1)C(C)C (stereo partly specified)
14,140,COC(=O)[C@@H]1CC(NC(=O)[C@@H](NC(=O)C[C@H](O)[C@H](CC(C)C)NC(=O)C(O)c2cccc3ccccc23)C(C)C)C[C@H](C(=O)OC)C1 (stereo partly specified)
15,42,CC(C)CC(NC(=O)Cc1cccc2ccccc12)[C@@H](O)CC(=O)N[C@@H](C(=O)N[C@H](C)C(=O)N[C@H](CCC(=O)O)C(=O)N[C@H](Cc1ccccc1)C(=O)O)C(C)C (stereo partly specified)
16,11,CC(C)CC(NC(=O)C(O)c1ccccc1OCc1ccccc1)[C@@H](O)CC(=O)N[C@@H](C(=O)N[C@H](C)C(=O)N[C@H](CCC(=O)O)C(=O)N[C@H](Cc1ccccc1)C(=O)O)C(C)C (stereo partly specified)

# The remaining lines, values behind:
row,Compound,IC50 [µM]
1,CC(C)CC(NC(=O)Cc1ccccc1)[C@@H](O)CC(=O)N[C@@H](C(=O)N[C@H](C)C(=O)N[C@H](CCC(=O)O)C(=O)N[C@H](Cc1ccccc1)C(=O)O)C(C)C (stereo partly specified),130
2,CSCC[C@H](NC(=O)[C@@H](NC(=O)OC(C)(C)C)C(C)C)C(=O)NC(CC(C)C)[C@@H](O)CC(=O)N[C@@H](C(=O)NC1CCCCC1)C(C)C (stereo partly specified),> 200
3,CSCC[C@H](NC(=O)[C@@H](NC(=O)OC(C)(C)C)C(C)C)C(=O)NC(CC(C)C)[C@@H](O)CC(=O)N[C@@H](C(=O)NCc1ccncc1)C(C)C (stereo partly specified),> 100
4,CSCC[C@H](NC(=O)[C@@H](NC(=O)OC(C)(C)C)C(C)C)C(=O)NC(CC(C)C)[C@@H](O)CC(=O)N[C@@H](C(=O)NCc1cccc(C(=O)O)c1)C(C)C (stereo partly specified),4
5,CO[C@H](C(=O)NC(CC(C)C)[C@@H](O)CC(=O)N[C@@H](C(=O)N[C@H](C)C(=O)N[C@H](CCC(=O)O)C(=O)N[C@H](Cc1ccccc1)C(=O)O)C(C)C)c1ccccc1 (stereo partly specified),28
6,COc1cc(CC(=O)NC(CC(C)C)[C@@H](O)CC(=O)N[C@@H](C(=O)N[C@H](C)C(=O)N[C@H](CCC(=O)O)C(=O)N[C@H](Cc2ccccc2)C(=O)O)C(C)C)cc(OC)c1OC (stereo partly specified),94
7,COC(=O)[C@@H]1CC(NC(=O)[C@H](NC(=O)C[C@H](O)C(CC(C)C)NC(=O)[C@H](CCSC)NC(=O)[C@@H](NC(=O)OC(C)(C)C)C(C)C)C(C)C)C[C@H](C(=O)OC)C1 (stereo partly specified),10
8,CC(C)CC(NC(=O)Cc1ccc(F)cc1F)[C@@H](O)CC(=O)N[C@@H](C(=O)N[C@H](C)C(=O)N[C@H](CCC(=O)O)C(=O)N[C@H](Cc1ccccc1)C(=O)O)C(C)C (stereo partly specified),140
9,COC(=O)CCCCC(=O)NC(CC(C)C)[C@@H](O)CC(=O)N[C@@H](C(=O)N[C@H](C)C(=O)N[C@H](CCC(=O)O)C(=O)N[C@H](Cc1ccccc1)C(=O)O)C(C)C (stereo partly specified),50
10,CSCC[C@H](NC(=O)[C@@H](NC(=O)OC(C)(C)C)C(C)C)C(=O)NC(CC(C)C)[C@@H](O)CC(=O)N[C@@H](C(=O)NCc1ccc2c(c1)OCO2)C(C)C (stereo partly specified),> 100
11,CSCC[C@H](NC(=O)[C@@H](NC(=O)OC(C)(C)C)C(C)C)C(=O)NC(CC(C)C)[C@@H](O)CC(=O)N[C@@H](C(=O)NO)C(C)C (stereo partly specified),94
12,CSCC[C@H](NC(=O)[C@@H](NC(=O)OC(C)(C)C)C(C)C)C(=O)NC(CC(C)C)[C@@H](O)CC(=O)N[C@@H](C(=O)NC1C[C@@H](C(=O)O)C[C@@H](C(=O)O)C1)C(C)C (stereo partly specified),0.3
13,CC(C)CC(NC(=O)CCCOc1ccccc1)[C@@H](O)CC(=O)N[C@@H](C(=O)N[C@H](C)C(=O)N[C@H](CCC(=O)O)C(=O)N[C@H](Cc1ccccc1)C(=O)O)C(C)C (stereo partly specified),25
14,CSCC[C@H](NC(=O)[C@@H](NC(=O)OC(C)(C)C)C(C)C)C(=O)NC(CC(C)C)[C@@H](O)CC(=O)N[C@@H](C(=O)NCc1cccc(OCC(=O)O)c1)C(C)C (stereo partly specified),5
15,COC(=O)CCCNC(=O)[C@H](NC(=O)C[C@H](O)C(CC(C)C)NC(=O)[C@H](CCSC)NC(=O)[C@@H](NC(=O)OC(C)(C)C)C(C)C)C(C)C (stereo partly specified),47
16,CCCCNC(=O)[C@H](NC(=O)C[C@H](O)C(CC(C)C)NC(=O)[C@H](CCSC)NC(=O)[C@@H](NC(=O)OC(C)(C)C)C(C)C)C(C)C (stereo partly specified),> 200
17,CCCCOc1ccc(C(=O)NC(CC(C)C)[C@@H](O)CC(=O)N[C@@H](C(=O)N[C@H](C)C(=O)N[C@H](CCC(=O)O)C(=O)N[C@H](Cc2ccccc2)C(=O)O)C(C)C)cc1 (stereo partly specified),27
18,CO[C@](C)(C(=O)NC(CC(C)C)[C@@H](O)CC(=O)N[C@@H](C(=O)N[C@H](C)C(=O)N[C@H](CCC(=O)O)C(=O)N[C@H](Cc1ccccc1)C(=O)O)C(C)C)c1ccccc1 (stereo partly specified),41
19,CSCC[C@H](NC(=O)[C@@H](NC(=O)OC(C)(C)C)C(C)C)C(=O)NC(CC(C)C)[C@@H](O)CC(=O)N[C@@H](C(=O)NCCCC(=O)O)C(C)C (stereo partly specified),47
20,CSCC[C@H](NC(=O)[C@@H](NC(=O)OC(C)(C)C)C(C)C)C(=O)NC(CC(C)C)[C@@H](O)CC(=O)N[C@@H](C(=O)NCCC(=O)O)C(C)C (stereo partly specified),30
21,CSCC[C@H](NC(=O)[C@@H](NC(C)=O)C(C)C)C(=O)N[C@@H](CC(C)C)[C@@H](O)CC(=O)N[C@H](C(=O)N[C@@H](C)C(=O)N[C@@H](CCC(=O)O)C(=O)N[C@@H](Cc1ccccc1)C(=O)O)C(C)C (Ac-VM[Sta]VAEF-OH),0.3
22,"COC(=O)[C@@H]1CC(NC(=O)[C@H](NC(=O)C[C@H](O)[C@@H](Cc2cc(F)cc(F)c2)NC(=O)C(O)c2ccccc2-c2ccccc2)C(C)C)C[C@H](C(=O)OC)C1 (single isomer, unassigned; isomer 1)",0.12
23,"COC(=O)[C@@H]1CC(NC(=O)[C@H](NC(=O)C[C@H](O)[C@@H](Cc2cc(F)cc(F)c2)NC(=O)C(O)c2ccccc2-c2ccccc2)C(C)C)C[C@H](C(=O)OC)C1 (single isomer, unassigned; isomer 2)",10

# System: HEK293
# Assay: Inhibition of A beta-secretion in transfected human embryonic kidney (HEK293) cells
# Format: functional, cell-based
# Method in brief: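 Transfected HEK-293 cells incubated with inhibitor; Aβ secretion measured and EC50 taken as the concentration giving 50% inhibition of Aβ production.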
row,Compound,EC50 [µM]
1,"COC(=O)[C@@H]1CC(NC(=O)[C@H](NC(=O)C[C@H](O)[C@@H](Cc2cc(F)cc(F)c2)NC(=O)C(O)c2ccccc2-c2ccccc2)C(C)C)C[C@H](C(=O)OC)C1 (single isomer, unassigned; isomer 1)",4
2,"COC(=O)[C@@H]1CC(NC(=O)[C@H](NC(=O)C[C@H](O)[C@@H](Cc2cc(F)cc(F)c2)NC(=O)C(O)c2ccccc2-c2ccccc2)C(C)C)C[C@H](C(=O)OC)C1 (single isomer, unassigned; isomer 2)",> 10
